Published values from different studies.
Lines come from different studies, so protocols differ.
Matrix: plasma

C[C@H](O)C(=O)C1=Nc2c(nc(N)[nH]c2=O)NC1
Cmax (human; oral, 20 mg/kg, single dose, healthy volunteers): 1.51 ng/mL

CN1CC[C@@H](c2c(O)cc(O)c3c(=O)cc(-c4ccc(C(F)(F)F)cc4Cl)oc23)[C@@H]1CO
Cmax (human; oral, 150 mg, patients): 245 ng/mL

Cn1cc(Nc2nc(N)nc(-c3cccc(-n4ccc5cc(C6CC6)cc(F)c5c4=O)c3CO)n2)cn1
Cmax (human; oral, 5 mg, single dose, fasted, suspension): 28.6 ng/mL

CNC(=O)n1ccc2cc(Oc3ccnc(NC(=O)c4ccc(C5CCN(CCO)CC5)cc4)c3)c(OCCOC)cc21
Cmax (human; oral, 35 mg, single dose, fed, healthy volunteers): 6.81 ng/mL

Cc1ccc(C(=O)Nc2ccc(CN3CCN(C)CC3)c(C(F)(F)F)c2)cc1C#Cc1cnc2[nH]ncc2c1
Cmax (human; oral, 20 mg, single dose, fed, healthy volunteers): 5.02 ng/mL

Cl.[2H]C([2H])([2H])CC(=O)c1cnc(NC(=O)C2CC2)cc1Nc1cccc(-c2ncn(C([2H])([2H])[2H])n2)c1OC
Cmax (human; oral, 20 mg, multiple doses, once daily, fasted): 132 ng/mL

CC(C)n1c(Nc2cccnc2)nc2cnc(Nc3ccc(N4CCN(C)CC4)cc3)nc21
Cmax (male human; oral, 100 mg, single dose): 45.7 ng/mL

COc1ccc([C@@H](O)c2cc(-c3ncnc4cc(N5CCOCC5)ccc34)c(F)cc2Cl)nn1
Cmax (human; oral, 200 mg, single dose, patients): 854 ng/mL

N[C@@H]1c2cccnc2[C@H](OC(=O)N2CCC(n3c(=O)[nH]c4ncccc43)CC2)CC[C@H]1c1cccc(F)c1F
Cmax (human; oral, 75 mg, single dose): 923 ng/mL

CC(=O)N[C@H]1CC[C@H](NC(=O)CN2CCN(c3nncc(-c4ccc(C)cc4)n3)CC2)CC1
Cmax (female human; oral, 100 mg, single dose, fasted): 1550 ng/mL

NS(=O)(=O)OC[C@@H]1C[C@@H](n2ccc3c(N[C@H]4CCc5ccccc54)ncnc32)C[C@@H]1O
Cmax (human; intravenous, 15 mg/m², patients): 127 ng/mL
